Experimental data from ChEMBL document CHEMBL5661979, “Pharmacological inhibition of BMK1 suppresses tumor growth through promyelocytic leukemia protein” (Cancer Cell, 2010).
The source made the active and inactive calls. The calls are words filed in the database; no cut-off is given here.

Columns and labels:
[1] = target: Serine/threonine-protein kinase B-raf (Homo sapiens, UniProt P15056); test: Inhibition of BRAF in human HeLa cells lysate pre incubated for 15 mins followed by ATP acyl phosphate probe addition and measured after 10 mins by LC-MS/MS analysis; format: subcellular
In short: (§1)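 KiNativ-type profiling in HeLa lysate (5 mg/mL total protein). Lysate preincubated 15 min with inhibitor at 50, 10, 2, 0.8 or 0 μM, then ATP or ADP acylphosphate probe added (5 μM final) for 10 min. Reaction stopped with urea and analysed by targeted MS, using up to four fragment ions per kinase peptide-probe conjugate. % inhibition calculated against untreated lysate. Duplicate reactions.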

[2] = target: Casein kinase I isoform alpha (Homo sapiens, UniProt P48729); test: Inhibition of CK1alpha in human HeLa cells lysate pre incubated for 15 mins followed by ATP acyl phosphate probe addition and measured after 10 mins by LC-MS/MS analysis; format: subcellular
p38 delta/gamma = p38 delta/gamma (Homo sapiens, UniProt O15264+P53778); test: Inhibition of P38delta/gamma in human HeLa cells lysate pre incubated for 15 mins followed by ATP acyl phosphate probe addition and measured after 10 mins by LC-MS/MS analysis; format: subcellular
[3] = target: Ribosomal protein S6 kinase beta-1 (Homo sapiens, UniProt P23443); test: Inhibition of P70S6K in human HeLa cells lysate pre incubated for 15 mins followed by ATP acyl phosphate probe addition and measured after 10 mins by LC-MS/MS analysis; format: subcellular
[4] = target: T1, Serine/threonine-protein kinase PLK1 (Homo sapiens, UniProt P53350); test: Inhibition of PLK1 K2 site in human HeLa cells lysate pre incubated for 15 mins followed by ATP acyl phosphate probe addition and measured after 10 mins by LC-MS/MS analysis; format: subcellular
IKK epsilon/TBK1 = IKK epsilon/TBK1 (Homo sapiens, UniProt Q14164+Q9UHD2); test: Inhibition of IKKE/TBK1 in human HeLa cells lysate pre incubated for 15 mins followed by ADP acyl phosphate probe addition and measured after 10 mins by LC-MS/MS analysis; format: subcellular
Insulin receptor = Insulin receptor (Homo sapiens, UniProt P06213); test: Inhibition of INSR in human HeLa cells lysate pre incubated for 15 mins followed by ADP acyl phosphate probe addition and measured after 10 mins by LC-MS/MS analysis; format: subcellular
[5] = target: Interleukin-1 receptor-associated kinase 4 (Homo sapiens, UniProt Q9NWZ3); test: Inhibition of IRAK4 in human HeLa cells lysate pre incubated for 15 mins followed by ADP acyl phosphate probe addition and measured after 10 mins by LC-MS/MS analysis; format: subcellular
[6] = target: T1, Serine/threonine-protein kinase PLK1; test: Inhibition of PLK1 splice variant in human HeLa cells lysate pre incubated for 15 mins followed by ADP acyl phosphate probe addition and measured after 10 mins by LC-MS/MS analysis; format: subcellular
[7] = target: Cyclin-dependent kinase 16 (Homo sapiens, UniProt Q00536); test: Inhibition of PCTAIRE1 in human HeLa cells lysate at 50 uM pre incubated for 15 mins followed by ADP acyl phosphate probe addition and measured after 10 mins by LC-MS/MS analysis relative to control; format: subcellular; conditions: time 25.0 min
[8] = target: MAP/microtubule affinity-regulating kinase 3 (Homo sapiens, UniProt P27448); test: Inhibition of MARK3 in human HeLa cells lysate at 10 uM pre incubated for 15 mins followed by ADP acyl phosphate probe addition and measured after 10 mins by LC-MS/MS analysis relative to control; format: subcellular; conditions: time 25.0 min
[9] = target: Tyrosine-protein kinase receptor UFO (Homo sapiens) (UniProt P30530); test: Inhibition of AXL in human HeLa cells lysate at 10 uM pre incubated for 15 mins followed by ADP acyl phosphate probe addition and measured after 10 mins by LC-MS/MS analysis relative to control; format: subcellular; conditions: time 25.0 min; in short: as §1
[10] = Inhibition of MAP3K5/MAP3K6/MAP3K15 in human HeLa cells lysate at 50 uM pre incubated for 15 mins followed by ATP acyl phosphate probe addition and measured after 10 mins by LC-MS/MS analysis relative to control; conditions: 25 min, condition cancer
[11] = target: Tyrosine-protein kinase CSK (Homo sapiens, UniProt P41240); test: Inhibition of CSK in human HeLa cells lysate at 50 uM pre incubated for 15 mins followed by ATP acyl phosphate probe addition and measured after 10 mins by LC-MS/MS analysis relative to control; format: subcellular; conditions: time 25.0 min
[12] = Inhibition of MAP3K5/MAP3K6/MAP3K15 in human HeLa cells lysate at 10 uM pre incubated for 15 mins followed by ATP acyl phosphate probe addition and measured after 10 mins by LC-MS/MS analysis relative to control; conditions: 25 min, condition cancer
[13] = target: Protein kinase C theta type (Homo sapiens, UniProt Q04759); test: Inhibition of PKCtheta in human HeLa cells lysate at 10 uM pre incubated for 15 mins followed by ATP acyl phosphate probe addition and measured after 10 mins by LC-MS/MS analysis relative to control; format: subcellular; conditions: time 25.0 min
[14] = Inhibition of HGK/MINK/TNIK in human HeLa cells lysate at 10 uM pre incubated for 15 mins followed by ATP acyl phosphate probe addition and measured after 10 mins by LC-MS/MS analysis relative to control; conditions: 25 min, condition cancer
RPS6KA1/RPS6KA2/RPS6KA3 = RPS6KA1/RPS6KA2/RPS6KA3 (Homo sapiens, UniProt P51812+Q15349+Q15418); test: Inhibition of RSK1/2/3 in human HeLa cells lysate at 2 uM pre incubated for 15 mins followed by ATP acyl phosphate probe addition and measured after 10 mins by LC-MS/MS analysis relative to control; format: subcellular; conditions: time 25.0 min
[15] = Inhibition of NEK6/7 in human HeLa cells lysate at 2 uM pre incubated for 15 mins followed by ATP acyl phosphate probe addition and measured after 10 mins by LC-MS/MS analysis relative to control; conditions: 25 min, condition cancer
[16] = Clearance in Sprague-Dawley rat at 1 mg/kg, iv measured up to 8 hrs by LC-MS/MS analysis; format: ADME, organism-based; conditions: in vivo
In short: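 Sprague-Dawley rats given one intravenous dose or one oral dose of 2 mg/kg. Plasma drug concentrations were followed over time, with samples taken out to 8 hr after dosing. PK parameters (clearance, volume of distribution, half-life, oral bioavailability, Cmax) were calculated from these concentration–time data.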

[17] = Toxicity in C57Bl/6 mouse assessed as effect on alkaline phosphatase level at 50 mg/kg, ip for 14 days (reference value: 51 U/L); format: organism-based; conditions: in vivo, 336 h, time 14 day
A549 = test: Antitumor activity against human A549 cells xenografted in NOD/SCID mouse assessed as increase in p21 protein expression level at 50 mg/kg, ip administered twice a day for 2 days by Western blot analysis; format: functional, organism-based; conditions: time 2.0 day
In short: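 A549 cells (1×10^6, in DMEM) were injected s.c. into the right flank of 6-week-old Nod/Scid mice. On day 21, mice received 50 mg/kg twice daily or carrier; 2 per group. After 2 days, tumors were homogenized in E1A buffer. Western blot read BMK1 activation (mobility shift) and p21, quantified by densitometry normalized to GAPDH.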

Lewis lung carcinoma = test: Antitumor activity against mouse LL2 cells allografted in C57Bl/6 mouse assessed as reduction tumor growth at 50 mg/kg, ip administered for 17 days; format: functional, organism-based; conditions: time 17.0 day
In short: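 LL/2 cells (1×10^6, in DMEM) were injected s.c. into the right flank of 6-week-old C57Bl/6 mice on day 0. Dosing was 50 mg/kg i.p. twice daily, starting on day 1, 7 or 10 and continuing to day 17; controls received carrier. 6 mice per treated group. Tumors were measured every 2–3 days.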

Sequence of RPS6KA1/RPS6KA2/RPS6KA3 (P51812 whole entry, looked up): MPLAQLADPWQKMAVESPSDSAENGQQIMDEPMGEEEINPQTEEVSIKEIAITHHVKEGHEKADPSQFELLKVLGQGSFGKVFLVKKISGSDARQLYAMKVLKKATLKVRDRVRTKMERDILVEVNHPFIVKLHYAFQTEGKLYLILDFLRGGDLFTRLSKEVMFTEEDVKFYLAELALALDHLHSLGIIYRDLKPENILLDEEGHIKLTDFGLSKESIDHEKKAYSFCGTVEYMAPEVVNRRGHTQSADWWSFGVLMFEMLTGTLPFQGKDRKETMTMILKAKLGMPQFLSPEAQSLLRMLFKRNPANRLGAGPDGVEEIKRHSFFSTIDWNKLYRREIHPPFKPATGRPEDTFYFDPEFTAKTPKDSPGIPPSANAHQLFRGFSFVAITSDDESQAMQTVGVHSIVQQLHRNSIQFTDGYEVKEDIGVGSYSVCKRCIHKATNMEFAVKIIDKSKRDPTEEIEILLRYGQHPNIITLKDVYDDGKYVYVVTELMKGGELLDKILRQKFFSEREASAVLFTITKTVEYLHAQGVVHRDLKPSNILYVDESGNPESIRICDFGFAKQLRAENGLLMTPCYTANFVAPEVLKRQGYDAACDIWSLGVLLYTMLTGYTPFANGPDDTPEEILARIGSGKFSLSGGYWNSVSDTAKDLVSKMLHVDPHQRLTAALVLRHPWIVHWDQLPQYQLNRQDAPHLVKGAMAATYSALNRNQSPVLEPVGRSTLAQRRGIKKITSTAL
Sequence of RPS6KA1/RPS6KA2/RPS6KA3 (Q15349 whole entry, looked up): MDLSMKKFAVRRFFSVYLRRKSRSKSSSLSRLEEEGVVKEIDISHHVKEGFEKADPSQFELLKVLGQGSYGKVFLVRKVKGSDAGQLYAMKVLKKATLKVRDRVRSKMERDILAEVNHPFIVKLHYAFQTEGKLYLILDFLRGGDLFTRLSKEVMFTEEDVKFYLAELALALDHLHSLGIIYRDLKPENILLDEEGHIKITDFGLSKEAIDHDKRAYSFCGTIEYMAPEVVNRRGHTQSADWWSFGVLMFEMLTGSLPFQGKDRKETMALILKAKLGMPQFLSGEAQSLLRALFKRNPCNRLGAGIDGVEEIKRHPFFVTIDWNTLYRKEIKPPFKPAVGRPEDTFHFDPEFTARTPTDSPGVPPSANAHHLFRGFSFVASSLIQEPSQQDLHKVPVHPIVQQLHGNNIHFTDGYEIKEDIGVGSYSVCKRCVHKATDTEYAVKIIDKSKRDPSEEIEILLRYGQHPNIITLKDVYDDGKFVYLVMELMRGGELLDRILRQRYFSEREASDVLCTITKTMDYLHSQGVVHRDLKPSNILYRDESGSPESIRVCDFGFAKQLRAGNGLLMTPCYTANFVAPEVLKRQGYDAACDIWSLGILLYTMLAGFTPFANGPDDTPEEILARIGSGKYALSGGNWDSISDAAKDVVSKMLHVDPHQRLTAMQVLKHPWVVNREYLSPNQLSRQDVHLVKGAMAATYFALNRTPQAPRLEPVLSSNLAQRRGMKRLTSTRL
Sequence of RPS6KA1/RPS6KA2/RPS6KA3 (Q15418 whole entry, looked up): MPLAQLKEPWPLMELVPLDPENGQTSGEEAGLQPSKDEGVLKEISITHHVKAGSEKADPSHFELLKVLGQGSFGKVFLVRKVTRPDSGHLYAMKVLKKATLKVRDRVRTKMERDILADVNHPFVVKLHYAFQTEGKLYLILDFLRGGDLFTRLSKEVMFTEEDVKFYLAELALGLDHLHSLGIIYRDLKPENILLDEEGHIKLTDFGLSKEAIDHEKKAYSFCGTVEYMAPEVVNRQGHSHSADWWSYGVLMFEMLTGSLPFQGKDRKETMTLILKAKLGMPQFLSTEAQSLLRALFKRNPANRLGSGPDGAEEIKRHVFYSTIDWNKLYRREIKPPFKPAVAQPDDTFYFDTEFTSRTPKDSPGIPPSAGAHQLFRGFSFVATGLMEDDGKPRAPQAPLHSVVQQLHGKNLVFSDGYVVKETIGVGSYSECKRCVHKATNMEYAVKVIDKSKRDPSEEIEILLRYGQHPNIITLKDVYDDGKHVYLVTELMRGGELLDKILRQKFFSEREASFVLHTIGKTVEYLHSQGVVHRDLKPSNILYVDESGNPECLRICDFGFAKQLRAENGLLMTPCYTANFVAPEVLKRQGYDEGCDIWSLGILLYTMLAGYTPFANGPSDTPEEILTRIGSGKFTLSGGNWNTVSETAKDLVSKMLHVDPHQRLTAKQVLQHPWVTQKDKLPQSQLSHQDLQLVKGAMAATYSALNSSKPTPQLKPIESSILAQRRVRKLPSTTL
Sequence of Insulin receptor (P06213 28-758 limits assumed): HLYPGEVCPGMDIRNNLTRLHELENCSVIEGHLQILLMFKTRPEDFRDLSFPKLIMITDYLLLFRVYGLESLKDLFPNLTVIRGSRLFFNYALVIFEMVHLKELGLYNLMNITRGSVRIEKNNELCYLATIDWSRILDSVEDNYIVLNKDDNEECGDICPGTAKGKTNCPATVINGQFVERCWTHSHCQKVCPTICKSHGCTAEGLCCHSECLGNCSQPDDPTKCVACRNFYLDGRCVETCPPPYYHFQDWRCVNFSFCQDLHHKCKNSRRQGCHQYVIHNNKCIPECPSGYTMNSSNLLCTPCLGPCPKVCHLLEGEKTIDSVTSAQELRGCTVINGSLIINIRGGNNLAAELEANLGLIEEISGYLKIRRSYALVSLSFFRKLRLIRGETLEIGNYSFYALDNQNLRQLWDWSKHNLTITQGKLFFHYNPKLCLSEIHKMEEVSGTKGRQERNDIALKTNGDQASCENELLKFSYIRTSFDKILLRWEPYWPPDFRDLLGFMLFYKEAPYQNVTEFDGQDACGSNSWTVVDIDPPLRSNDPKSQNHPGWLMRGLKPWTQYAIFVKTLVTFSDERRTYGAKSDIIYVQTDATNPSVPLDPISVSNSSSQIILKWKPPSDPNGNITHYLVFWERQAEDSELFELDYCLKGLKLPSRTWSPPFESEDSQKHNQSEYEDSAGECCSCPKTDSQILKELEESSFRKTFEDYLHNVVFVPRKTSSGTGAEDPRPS
Sequence of Insulin receptor (P06213 763-1382 limits assumed): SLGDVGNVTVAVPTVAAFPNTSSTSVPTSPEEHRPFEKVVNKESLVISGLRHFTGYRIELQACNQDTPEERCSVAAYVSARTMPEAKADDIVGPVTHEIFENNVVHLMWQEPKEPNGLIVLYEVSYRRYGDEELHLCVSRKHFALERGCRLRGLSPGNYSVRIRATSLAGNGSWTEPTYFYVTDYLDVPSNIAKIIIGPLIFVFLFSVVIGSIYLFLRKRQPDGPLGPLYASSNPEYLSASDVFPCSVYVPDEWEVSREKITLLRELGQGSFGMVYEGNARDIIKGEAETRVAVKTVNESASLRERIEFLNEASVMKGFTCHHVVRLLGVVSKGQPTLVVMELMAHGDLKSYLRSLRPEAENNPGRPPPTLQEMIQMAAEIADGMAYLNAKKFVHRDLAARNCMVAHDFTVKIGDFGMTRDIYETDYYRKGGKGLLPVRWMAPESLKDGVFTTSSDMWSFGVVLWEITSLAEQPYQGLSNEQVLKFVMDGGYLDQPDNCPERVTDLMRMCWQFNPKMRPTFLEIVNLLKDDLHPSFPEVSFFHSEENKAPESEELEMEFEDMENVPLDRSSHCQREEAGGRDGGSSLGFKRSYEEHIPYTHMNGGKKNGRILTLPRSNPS
Sequence of Tyrosine-protein kinase receptor UFO (Homo sapiens) (P30530 whole entry): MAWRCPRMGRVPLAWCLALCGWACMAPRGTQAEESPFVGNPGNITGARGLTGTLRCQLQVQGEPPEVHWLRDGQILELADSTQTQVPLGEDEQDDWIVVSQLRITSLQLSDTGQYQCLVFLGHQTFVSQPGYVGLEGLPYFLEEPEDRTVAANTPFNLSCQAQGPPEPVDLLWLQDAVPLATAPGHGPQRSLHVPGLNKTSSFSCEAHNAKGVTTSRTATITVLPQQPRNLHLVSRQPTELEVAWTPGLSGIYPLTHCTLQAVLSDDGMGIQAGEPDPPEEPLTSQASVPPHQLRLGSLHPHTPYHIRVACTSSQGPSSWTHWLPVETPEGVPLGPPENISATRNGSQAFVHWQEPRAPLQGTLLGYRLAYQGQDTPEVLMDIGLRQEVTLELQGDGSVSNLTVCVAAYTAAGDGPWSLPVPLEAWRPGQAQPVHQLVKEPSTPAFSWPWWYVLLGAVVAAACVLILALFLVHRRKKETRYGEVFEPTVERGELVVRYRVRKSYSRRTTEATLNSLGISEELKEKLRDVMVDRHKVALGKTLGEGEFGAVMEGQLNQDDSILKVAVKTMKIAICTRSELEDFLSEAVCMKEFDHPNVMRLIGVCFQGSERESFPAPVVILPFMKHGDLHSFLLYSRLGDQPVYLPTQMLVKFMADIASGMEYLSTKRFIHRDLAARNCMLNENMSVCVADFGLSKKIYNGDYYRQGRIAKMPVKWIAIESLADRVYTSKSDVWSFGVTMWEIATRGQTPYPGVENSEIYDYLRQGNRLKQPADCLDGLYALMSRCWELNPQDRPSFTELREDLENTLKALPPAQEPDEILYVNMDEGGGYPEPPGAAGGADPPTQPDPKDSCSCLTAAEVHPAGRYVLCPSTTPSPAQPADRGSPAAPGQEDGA
Sequence of Ribosomal protein S6 kinase beta-1 (P23443 whole entry): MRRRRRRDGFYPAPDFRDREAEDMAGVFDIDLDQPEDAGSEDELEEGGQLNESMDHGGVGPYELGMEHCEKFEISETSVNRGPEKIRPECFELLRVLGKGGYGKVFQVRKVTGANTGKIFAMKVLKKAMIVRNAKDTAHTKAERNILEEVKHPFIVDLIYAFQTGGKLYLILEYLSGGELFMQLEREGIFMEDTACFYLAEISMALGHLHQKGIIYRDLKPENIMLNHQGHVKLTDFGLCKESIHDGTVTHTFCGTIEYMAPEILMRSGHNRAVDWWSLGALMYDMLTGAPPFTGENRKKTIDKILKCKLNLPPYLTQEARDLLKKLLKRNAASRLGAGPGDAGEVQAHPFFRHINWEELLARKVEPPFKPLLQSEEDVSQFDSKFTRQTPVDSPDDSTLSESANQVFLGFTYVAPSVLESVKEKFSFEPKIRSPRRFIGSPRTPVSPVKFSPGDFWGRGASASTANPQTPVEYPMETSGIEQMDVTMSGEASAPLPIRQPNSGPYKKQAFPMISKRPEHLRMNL

## CCOc1cc(N2CCC(O)CC2)ccc1Nc1ncc2c(n1)N(C)c1ccccc1C(=O)N2C
[1]
  IC50: > 50 µM
[2]
  IC50: > 50 µM
p38 delta/gamma
  IC50: > 50 µM
[3]
  IC50: > 50 µM
[4]
  IC50: > 50 µM
IKK epsilon/TBK1
  IC50: > 50 µM
Insulin receptor
  IC50: > 50 µM
[5]
  IC50: > 50 µM
[6]
  IC50: > 50 µM
[7]
  inhibition: 11.3%
[8]
  inhibition: 4.8%
[9]
  inhibition: -5.1%
[10]
  inhibition at 50 µM: 2.5%
[11]
  inhibition: 0.9%
[12]
  inhibition at 10 µM: 1.4%
[13]
  inhibition: 12.4%
[14]
  inhibition at 10 µM: -6.3%
RPS6KA1/RPS6KA2/RPS6KA3
  inhibition: 11.6%
[15]
  inhibition at 2 µM: -4.1%
[16]
  clearance: 26 mL/min/kg
[17]
  Activity: 235 U/L
A549
  Activity: Active
Lewis lung carcinoma
  Activity: Active
